Source: article PMC10243129 (Proceedings of the National Academy of Sciences of the …, 2023)

Experiments:
human MCM•cob(II)alamin [1] = biological target: T1, human MCM•cob(II)alamin (Homo sapiens, UniProt P22033); assay: Metabolite binding to MCM•cob
T1 sequence (P22033 33-750): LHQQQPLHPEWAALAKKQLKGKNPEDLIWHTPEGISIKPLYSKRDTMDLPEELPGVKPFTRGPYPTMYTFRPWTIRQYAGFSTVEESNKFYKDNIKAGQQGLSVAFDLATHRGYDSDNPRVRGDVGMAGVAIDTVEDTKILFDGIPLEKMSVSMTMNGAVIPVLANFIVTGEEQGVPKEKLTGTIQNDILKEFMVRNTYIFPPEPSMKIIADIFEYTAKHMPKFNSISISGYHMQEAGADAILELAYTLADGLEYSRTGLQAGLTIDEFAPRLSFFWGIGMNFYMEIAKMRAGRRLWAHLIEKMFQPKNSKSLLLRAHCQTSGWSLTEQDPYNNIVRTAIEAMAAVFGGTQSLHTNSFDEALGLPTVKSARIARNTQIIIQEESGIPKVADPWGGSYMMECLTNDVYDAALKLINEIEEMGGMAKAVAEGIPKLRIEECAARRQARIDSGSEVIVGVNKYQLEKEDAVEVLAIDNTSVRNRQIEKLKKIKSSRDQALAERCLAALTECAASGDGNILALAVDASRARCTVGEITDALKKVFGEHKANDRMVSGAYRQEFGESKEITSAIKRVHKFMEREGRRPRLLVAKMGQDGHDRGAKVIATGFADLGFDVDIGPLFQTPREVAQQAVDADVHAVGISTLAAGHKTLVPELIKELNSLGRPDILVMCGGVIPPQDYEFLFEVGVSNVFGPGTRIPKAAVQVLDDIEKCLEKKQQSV
Method in brief: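 Cob(II)alamin was made by photolysis of 1.2 mM AdoCbl (stock) in anaerobic water and quantified with ε474 9.2 cm⁻¹ mM⁻¹. Work was done in an anaerobic chamber (<0.2 ppm O₂) with 40 µM cob(II)alamin and 20 µM MCM dimer in Buffer A at 20 °C. For the screen, metabolites were added at 5 mM and spectra recorded after 15 min. For Kd, metabolite was titrated, A460 read after 10 min, and data fitted to a quadratic binding equation.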

human MCM, CblA and ATR = biological target: T2, human MCM, CblA and ATR (Homo sapiens, UniProt P22033); assay: CblA-dependent cob; assay type: biochemical; settings: cob(II)alamin transfer MCM to ATR, anaerobic, 25 °C, 5 mM ADP or 0.5 mM M-CoA
T2 sequence (P22033 33-750): T1 sequence (P22033 33-750)
Method in brief: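 Recombinant human MCM, CblA and ATR expressed in E. coli. Metabolite (ADP or M-CoA) was added to the MCM solution. A464 was followed for 20 min; transfer extent came from Δε464 5.6 cm⁻¹ mM⁻¹, and kobs from a single-exponential fit.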

human MCM•cob(II)alamin [2] = biological target: T1, human MCM•cob(II)alamin; assay: Stopped-flow spectroscopy of ADP/ATP binding to MCM•cob
Method in brief: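 Anaerobic stopped-flow with diode-array detection was run at 25 °C. MCM•cob(II)alamin was preformed from 80 µM cob(II)alamin and 40 µM MCM dimer (stock) in Buffer A for 10 min, then rapidly mixed with 0.25–2.5 mM ADP or ATP. A460 traces were fitted to a single exponential for kobs. kon came from linear regression of kobs on metabolite concentration, and koff from titration Kd and kon.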

[3] = biological target: T3, Mycobacterium tuberculosis MCM (Mycobacterium tuberculosis, UniProt P9WJK5); assay: Kinetics of M. tuberculosis MCM•cob; assay type: biochemical; settings: in air
T3 sequence (P9WJK5 1-750): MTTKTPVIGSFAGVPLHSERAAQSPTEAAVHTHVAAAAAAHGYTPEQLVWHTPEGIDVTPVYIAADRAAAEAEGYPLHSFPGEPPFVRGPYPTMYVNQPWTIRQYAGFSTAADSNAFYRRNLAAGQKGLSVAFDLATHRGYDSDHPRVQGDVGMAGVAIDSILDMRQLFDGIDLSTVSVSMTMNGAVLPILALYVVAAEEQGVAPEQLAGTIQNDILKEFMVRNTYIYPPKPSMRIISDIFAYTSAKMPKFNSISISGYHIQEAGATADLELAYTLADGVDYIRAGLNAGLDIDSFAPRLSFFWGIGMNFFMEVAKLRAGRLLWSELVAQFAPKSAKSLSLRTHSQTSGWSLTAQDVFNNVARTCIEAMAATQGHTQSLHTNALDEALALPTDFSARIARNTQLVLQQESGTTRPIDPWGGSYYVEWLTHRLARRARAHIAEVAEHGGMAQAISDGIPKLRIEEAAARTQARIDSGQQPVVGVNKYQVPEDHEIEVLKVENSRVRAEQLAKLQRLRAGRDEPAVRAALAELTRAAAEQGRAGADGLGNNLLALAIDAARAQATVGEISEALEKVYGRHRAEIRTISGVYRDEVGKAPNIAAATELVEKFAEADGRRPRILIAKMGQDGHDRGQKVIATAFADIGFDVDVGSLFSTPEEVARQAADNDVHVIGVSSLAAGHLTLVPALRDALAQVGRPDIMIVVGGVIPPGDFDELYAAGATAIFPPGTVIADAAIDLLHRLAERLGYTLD
T3 sequence (P9WJK7 1-615 partner): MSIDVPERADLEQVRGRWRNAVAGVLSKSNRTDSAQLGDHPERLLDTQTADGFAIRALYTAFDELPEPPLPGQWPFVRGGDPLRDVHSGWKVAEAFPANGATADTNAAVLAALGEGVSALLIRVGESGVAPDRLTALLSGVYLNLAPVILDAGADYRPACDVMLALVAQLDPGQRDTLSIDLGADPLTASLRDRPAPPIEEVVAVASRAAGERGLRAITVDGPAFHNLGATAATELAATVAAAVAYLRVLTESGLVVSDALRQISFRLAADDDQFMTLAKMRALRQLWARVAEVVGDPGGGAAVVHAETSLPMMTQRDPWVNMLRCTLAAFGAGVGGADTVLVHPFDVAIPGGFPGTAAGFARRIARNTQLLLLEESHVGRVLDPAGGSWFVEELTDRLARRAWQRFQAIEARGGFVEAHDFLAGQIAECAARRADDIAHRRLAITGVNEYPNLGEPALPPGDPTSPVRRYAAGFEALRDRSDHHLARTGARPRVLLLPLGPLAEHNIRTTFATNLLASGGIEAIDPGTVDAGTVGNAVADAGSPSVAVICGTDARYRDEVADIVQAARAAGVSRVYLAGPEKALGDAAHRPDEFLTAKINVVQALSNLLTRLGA

human ATR = biological target: T4, human ATR (Homo sapiens, UniProt Q96EY8); assay: ATP-triggered release of AdoCbl from ATR into solution; assay type: biochemical; settings: ATR•AdoCbl without PPPi, confirmed after separation with a 10 kDa cutoff filter
T4 sequence (Q96EY8 33-250): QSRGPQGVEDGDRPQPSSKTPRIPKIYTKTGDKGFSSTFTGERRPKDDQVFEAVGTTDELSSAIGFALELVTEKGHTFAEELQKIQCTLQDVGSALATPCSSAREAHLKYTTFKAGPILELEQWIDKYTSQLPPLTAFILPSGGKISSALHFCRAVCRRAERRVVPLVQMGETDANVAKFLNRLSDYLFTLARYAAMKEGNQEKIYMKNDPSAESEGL

ATR = settings: PPPi on ATR ternary product complex; ref [14]; cited from earlier work
human MCM = biological target: T5, human MCM (Homo sapiens, UniProt P22033); assay: Kinetics of human MCM•cob; assay type: biochemical; settings: absence of ligands, in air, 25 °C
T5 sequence (P22033 33-750): T1 sequence (P22033 33-750)
Method in brief: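 The MCM•cob(II)alamin sample (40 µM cob(II)alamin, 20 µM MCM dimer) was prepared in anaerobic Buffer A at pH 7.5. Oxidation was started by twofold dilution with aerobic buffer. H₂OCbl formation was followed as the rise in absorbance at 350 nm versus time, giving kobs.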

Row | SMILES | Kd (human MCM•cob(II)alamin [1]) | Rate of transfer (kobs) (human MCM, CblA and ATR) | also measured
1 | C[C@H]1O[C@@H](n2cnc3c(N)ncnc32)[C@H](O)[C@@H]1O [5′-dAdo, 5′-deoxyadenosine] | 4.2 ± 2.1 µM |  | 
2 | Nc1ncnc2c1ncn2[C@@H]1O[C@H](COP(=O)(O)OP(=O)(O)O)[C@@H](O)[C@H]1O [ADP, adenosine diphosphate] | 44 ± 4.2 µM | 0.24 ± 0.01 min⁻¹ | fold higher kon of ADP versus ATP (human MCM•cob(II)alamin [2]; ADP vs ATP): ~ 100 fold; rate of ADP binding relative to oxidation of cob(II)alamin on MCM (human MCM•cob(II)alamin [2]; assuming a cellular ADP concentration of 6 mM): ~ 600 fold; Effect on oxidation of cob(II)alamin bound to M. tuberculosis MCM [3]: prevented
3 | Nc1ncnc2c1ncn2[C@@H]1O[C@H](COP(=O)(O)OP(=O)(O)OP(=O)(O)O)[C@@H](O)[C@H]1O [ATP, adenosine triphosphate] | 30 ± 5 µM |  | AdoCbl released from ATR into solution (human ATR): 40%
4 | CC(C)(COP(=O)(O)OP(=O)(O)OC[C@H]1O[C@@H](n2cnc3c(N)ncnc32)[C@H](O)[C@@H]1OP(=O)(O)O)[C@@H](O)C(=O)NCCC(=O)NCCS [CoA, Coenzyme A] | 118 ± 13 µM | 0.92 ± 0.06 min⁻¹ | 
5 | O=P(O)(O)OP(=O)(O)OP(=O)(O)O [PPPi, sodium triphosphate pentabasic] |  |  | Kd (ATR): < 0.4 µM
6 | C/C1=C2/[N-][C@H]([C@H](CC(N)=O)[C@@]2(C)CCC(=O)NC[C@@H](C)OP(=O)([O-])O[C@H]2[C@@H](O)[C@@H](n3cnc4cc(C)c(C)cc43)O[C@@H]2CO)[C@]2(C)N=C(/C(C)=C3N=C(/C=C4N=C1[C@@H](CCC(N)=O)C\4(C)C)[C@@H](CCC(N)=O)[C@]\3(C)CC(N)=O)[C@@H](CCC(N)=O)[C@]2(C)CC(N)=O.[Co+2] [cob(II)alamin] |  |  | kobs of oxidation of MCM-bound cob(II)alamin to H2OCbl (human MCM): 0.08 min⁻¹
